Only some compounds are listed: those with a hit (about 4.2% of all), similar ones and a draw of the others.
KCNQ1 act = human KCNQ1 channel potentiation or activation; P51787; CHO-K1 KCNQ1, thallium flux FluxOR fluorescence; hits give high values; B-score at 10 µM; 310,000 tested, 0.35% active; AID 2648;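 active means fluorescence ratio B-score, a plate-corrected score, at least three library SD, with initial intensity B-score within 5 SD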
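assay system = KCNQ1-transfected CHO-K1 cells | medium = assay buffer with matched DMSO | probe or stimulus = depolarizing K+/Tl+ stimulus, K2SO4 and Tl2SO4 each 12.5 mM in 5x stock | dosing = single dose | incubation = dye 90 min, compound 20 min, room temperature | detection = kinetic FluxOR fluorescence, 10 s baseline plus 110 s post-stimulus | evaluation = ratio B score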
KCNQ1 block = blocks the human KCNQ1 potassium channel | P51787 | CHO-K1 KCNQ1, FluxOR thallium flux fluorescence; hits give high values | B-score at 10 µM | 310,000 tested, 1.3% active | AID 2642;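 active means compounds whose thallium flux B-score, printed positive for inhibition, exceeds three library SD while starting fluorescence stays within three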;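 further: channel opened by potassium depolarization with thallium stimulus after 20 min compound exposure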
KCC2 mod = KCC2 (human) Cl- transport modulation | Q9H2X9 | KCC2 cells, thallium flux FluoZin-2 fluorescence | B-score of Tl+ flux slope (higher = more flux/activation; lower = inhibition) at 10 µM | 190,000 tested, 2.2% active | AID 1456;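 active means thallium flux slope and its plate-corrected score both differing from the plate sample mean at a set confidence after two filtering rounds, in either direction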;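 further: slope of fluorescence scaled to starting intensity during 10 to 20 s after thallium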
Target sequence (Q9H2X9 whole entry, looked up): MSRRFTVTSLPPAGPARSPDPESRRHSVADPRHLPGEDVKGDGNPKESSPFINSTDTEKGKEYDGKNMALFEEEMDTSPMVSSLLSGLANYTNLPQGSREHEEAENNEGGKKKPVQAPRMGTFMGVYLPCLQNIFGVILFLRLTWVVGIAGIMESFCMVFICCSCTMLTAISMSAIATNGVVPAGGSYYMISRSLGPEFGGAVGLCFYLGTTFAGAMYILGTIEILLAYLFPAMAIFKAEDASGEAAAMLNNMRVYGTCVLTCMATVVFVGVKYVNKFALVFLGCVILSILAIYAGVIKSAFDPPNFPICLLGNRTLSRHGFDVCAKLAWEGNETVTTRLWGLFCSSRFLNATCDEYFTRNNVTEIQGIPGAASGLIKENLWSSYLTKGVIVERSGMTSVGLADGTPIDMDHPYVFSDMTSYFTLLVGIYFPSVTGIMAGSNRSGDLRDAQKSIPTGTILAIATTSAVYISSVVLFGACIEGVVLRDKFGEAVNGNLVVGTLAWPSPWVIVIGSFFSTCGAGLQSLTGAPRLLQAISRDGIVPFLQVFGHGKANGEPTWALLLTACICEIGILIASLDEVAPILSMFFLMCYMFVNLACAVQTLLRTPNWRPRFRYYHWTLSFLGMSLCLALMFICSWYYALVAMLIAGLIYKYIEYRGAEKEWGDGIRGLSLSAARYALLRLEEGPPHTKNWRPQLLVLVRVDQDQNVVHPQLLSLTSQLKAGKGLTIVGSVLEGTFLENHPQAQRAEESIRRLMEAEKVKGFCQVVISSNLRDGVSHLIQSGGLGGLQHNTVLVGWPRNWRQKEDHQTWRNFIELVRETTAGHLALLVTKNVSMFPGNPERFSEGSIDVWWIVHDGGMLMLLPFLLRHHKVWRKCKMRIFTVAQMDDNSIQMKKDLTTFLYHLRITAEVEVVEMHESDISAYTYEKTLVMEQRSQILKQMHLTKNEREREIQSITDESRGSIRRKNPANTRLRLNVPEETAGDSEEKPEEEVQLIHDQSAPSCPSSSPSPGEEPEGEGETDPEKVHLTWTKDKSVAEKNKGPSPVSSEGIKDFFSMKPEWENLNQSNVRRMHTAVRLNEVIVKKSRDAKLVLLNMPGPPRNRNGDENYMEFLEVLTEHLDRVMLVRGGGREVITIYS
hERG rescue = hERG (human) protection from proarrhythmic block | 310,000 tested, 0.51% active | CHO-hERG, FluxOR thallium flux, dofetilide IC70 present | AID 1511 | Q12809 | activation (rescue from dofetilide block), less the hit threshold, % at 10 µM;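 active means activation above the mean of controls blocked by dofetilide plus 5 SD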;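 further: thallium influx through hERG after potassium depolarization seen as dye fluorescence rise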
Mot1-301 SUMO = blocks SUMOylation pathway, rescuing yeast Mot1-301 growth; S. cerevisiae Mot1-301 growth rescue, ATP luminescence, 38.5C; percent above DMSO median, 100 means doubled; growth rescue, % at 18.8 µM; 320,000 tested, 1% active;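 active means every valid replicate shows activation above 250% relative to neutral control wells; inactive means the rest, any valid replicate at or below 250%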
AI-2 QS modul = modulators of Vibrio harveyi AI-2 quorum sensing system. Vibrio harveyi JMH597 AI-2 luminescence/OD600 ratio, 9 h; hits give low values; strain lacks LuxN and CqsS sensors; 0 = neutral-control median. 300,000 tested, 0.4% active. activity change, % at 7.5 µM. AID 2094; in the data active means activity change below about -75%, passing the limit was not always enough;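 further: luminescence divided by OD600 gain over 9 h not by final OD600 alone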
KCNQ1 block val = reconfirmed blocker of the human KCNQ1 potassium channel. shares compounds with KCNQ1 block. KCNQ1 cell line, FluxOR thallium flux fluorescence. inhibition, % at 10 µM. 1,600 tested, 93% active. AID 588353;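 active means primary screen active, with duplicate mean exceeding buffer control mean plus 3 SD of buffer wells, cut at about 28% in these data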
CHO KCNQ1 ctr = counter-screen for KCNQ1 inhibitors: effect in parental CHO cells; shares compounds with KCNQ1 block; parental CHO-K1, FluxOR thallium flux fluorescence ratio; hits give low values; zero means no signal rise above baseline; fluorescence ratio (Tl flux) at 10 µM; 1,600 tested, 21% active; AID 588366;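 active means mean of duplicate thallium-flux fluorescence ratios in parental host cells more than 5 SD below the buffer control mean, cut at about 0.38 in these data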;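 further: ratio is peak minus minimum fluorescence divided by baseline fluorescence; actives read low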
KCNQ1 APC inh = blocks human KCNQ1 current in automated patch clamp; shares compounds with KCNQ1 block; KCNQ1-CHO cells; calls only at 10 µM; 490 tested, 20% active; AID 624120;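 active means KCNQ1 current drop exceeding 3 SD of negative control wells, seen in both duplicate runs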;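 further: steady state current during a 2 s step from -80 to +40 mV; negative values mean current inhibition and positive values mean potentiation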
KCNQ2 inh = rat KCNQ2 inhibition in KCNQ1 inhibitor specificity screen | shares compounds with KCNQ1 block | 1,600 tested, 71% active | inhibition, % at 10 µM | AID 651746 | KCNQ2 cells, FluxOR thallium flux fluorescence;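 active means mean percent inhibition of the KCNQ2 thallium signal more than 5 SD above the buffer-only control wells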;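 further: KCNQ2 expressed in CHO cells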
KCNQ1 KCNE1 spec = KCNQ1 inhibitor that also blocks human KCNQ1/KCNE1 channel | shares compounds with KCNQ1 block | 1,600 tested, 77% active | inhibition, % at 10 µM | KCNQ1/KCNE1 cells, FluxOR thallium flux fluorescence;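 active means mean percent inhibition of duplicate wells above the buffer-only control mean plus 3 SD of those controls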
Hits are given with their value; n = inactive; x = not tested or not shown; + = active, no number.

SMILES	KCNQ1 act	KCNQ1 block	KCC2 mod	hERG rescue	Mot1-301 SUMO	AI-2 QS modul	KCNQ1 block val	CHO KCNQ1 ctr	KCNQ2 inh	KCNQ1 KCNE1 spec	others
Cc1cccc(-c2cc(C(=O)Nc3cccnc3)c3ccccc3n2)c1	n	9	x	n	n	n	124	0.37	136%	159%
O=C(Nc1ccccc1Cl)c1sccc1-c1ccccc1	n	6	x	n	n	n	+	0.349	n	n
CSc1nnc(C)c(/C=C/Nc2ccc(Cl)cc2)n1	n	11	n	n	n	n	48.5	n	n	87.5%
Cc1nc2cc(NCc3ccccc3O)ccc2n1Cc1ccccc1	n	8	n	n	n	n	49.5	n	n	43.0%
Cc1cc(C)c(CSc2ncc(-c3ccc([N+](=O)[O-])cc3)[nH]2)c(C)c1	n	16	n	n	n	n	140	n	93%	184%	KCNQ1 APC inh=n
O=C(c1ccccc1)c1ccc(OCC(O)CN2CCN(S(=O)(=O)N3CCCCC3)CC2)cc1 (stereo not given)	n	n	n	n	x	n	x	x	x	x
CC(C)NC(=O)c1sc2nc(-c3cccs3)cc(-c3cccs3)c2c1N	n	6	x	n	n	n	198	0.28	n	n
COC(=O)c1cccc(NC(=S)Nc2ccc(Cl)c(Cl)c2)c1	n	8	n	n	n	n	167.5	n	n	n	KCNQ1 APC inh=n
CC1CCCC(C)N1C(=O)COC(=O)c1ccc2ccccc2n1 (stereo not given)	x	x	x	x	n	x	x	x	x	x
Cc1ccc(-c2nnn(C(C)C(=O)N3c4ccccc4CCc4ccccc43)n2)cc1 (stereo not given)	n	6	n	n	n	n	135.0	n	92.0%	162.5%	KCNQ1 APC inh=n
Cc1cc(-c2cccs2)c2c(N)c(C(=O)c3ccc4c(c3)OCO4)sc2n1	n	7	n	n	n	n	193	0.2	n	n
Cc1ccc(OCc2cc(C(=O)N3CCC(Oc4cccnc4)CC3)no2)cc1C	n	7	x	n	n	n	114	n	83%	52%	KCNQ1 APC inh=n
C/C(=N\Nc1nc(-c2ccccc2O)nc2ccccc12)c1ccccc1	n	n	n	n	n	n	x	x	x	x
CCN(c1ccccc1)c1nc(C#N)nc(N(CC)c2ccccc2)n1	n	7	x	n	n	n	105.5	0.367	112.3%	80.0%
COc1ccccc1NC(=O)CN1CCC(n2c(C)nc3cc(F)ccc32)CC1	n	8	n	n	n	n	116.5	n	96.7%	98.0%	KCNQ1 APC inh=n
CC(=O)c1cccc(OCc2cc(C(=O)N(C)C(C)c3ccccn3)no2)c1 (stereo not given)	n	n	x	n	n	n	x	x	x	x
Cc1cc(C(=O)CSc2nn3c(=O)c(C(C)(C)C)nnc3s2)c(C)n1C	n	n	n	n	n	n	x	x	x	x
COc1ccc(CNC(=O)Nc2ccc(C)c(C)c2)cc1	n	n	n	n	n	n	x	x	x	x
CN(C(=O)/C=C/c1ccc(F)cc1)C1CCCCC1	n	n	x	n	n	n	x	x	x	x
COc1ccc(NC(=O)Nc2nnc(Cc3ccccc3)s2)cc1	n	n	x	n	n	n	x	x	x	x
CC(C)Cc1nnc(NC(=O)CCS(=O)(=O)c2ccc(Cl)cc2)s1	n	n	x	n	n	n	x	x	x	x
O=C(COC(=O)c1ccc(O)cc1)Nc1ccccc1[N+](=O)[O-]	n	n	n	n	n	n	x	x	x	x
CC(C)Cc1nnc(NC(=O)c2cc(-c3ccccc3)nc3ccccc23)s1	n	6	n	n	n	n	121	n	80%	143%
Cc1nn2c(NCCN3CCOCC3)c3c(nc2c1-c1ccccc1)CCCC3	n	7	n	n	n	n	58	n	82%	73%
O=C(NC1CCCC1)c1ccc2c(c1)N(Cc1ccc(F)cc1)CCS2	n	9	x	n	n	n	76	n	98%	90%
SMILES	KCNQ1 act	KCNQ1 block	KCC2 mod	hERG rescue	Mot1-301 SUMO	AI-2 QS modul	KCNQ1 block val	CHO KCNQ1 ctr	KCNQ2 inh	KCNQ1 KCNE1 spec	others
CCc1nc(CN2CCN(c3cc(C(F)(F)F)ccn3)CC2)c(C)[nH]1	n	n	n	n	n	n	x	x	x	x
CCc1ccc(N(CC(=O)Nc2nc3ccc(C)cc3s2)S(=O)(=O)c2c(C)noc2C)cc1	n	9	x	n	n	n	71	n	73%	138%
COc1ccc(S(=O)(=O)N(C)C[C@H]2Oc3c(NS(=O)(=O)c4cn(C)cn4)cccc3C(=O)N([C@H](C)CO)C[C@@H]2C)cc1	x	x	x	x	n	x	x	x	x	x
Cc1[nH]n(-c2ncc(-c3ccccc3)s2)c(=O)c1C(c1ccc(Cl)cc1)C(C#N)C#N (stereo not given)	n	7	n	n	n	n	45.0	n	n	69.0%
COC(=O)c1cccc(NC(=O)Nc2ccc(Cl)cc2)c1	n	7	n	n	n	n	44.5	n	n	n
CCOC(=O)COc1ccc2c(=O)c(-c3ccc(OC)c(OC)c3)c(C(=O)OCC)oc2c1	n	n	n	n	n	n	x	x	x	x
CC[C@@H]1CC=C[C@H]2[C@H]1C(=O)N(Cc1ccccc1)[C@H]2c1ccoc1	n	9	n	n	679.4	n	78.0	0.377	103.7%	114.5%
COc1cc(Br)c(/C=C/c2ccc3cccc(O)c3n2)cc1OC	n	n	x	n	n	n	x	x	x	x
C[C@@H](NC(=O)c1nc[nH]c1C(=O)N(C)Cc1ccccc1)c1ccccc1	x	x	x	x	n	x	x	x	x	x
Cc1cccc(C(=O)NC(=S)N2CCN(C)CC2)c1	n	n	n	n	n	n	x	x	x	x
Cc1ccc(NC(=O)COc2cccc(Oc3ccccc3)c2)cc1S(=O)(=O)N1CCOCC1	x	x	x	x	n	x	x	x	x	x
CCC(=O)Nc1ccc(C(=O)Cn2ncc(Cl)c(Cl)c2=O)cc1	n	n	n	n	n	n	x	x	x	x
CC(C)C(NC(=O)c1ccccc1F)C(=O)NCc1ccccc1 (stereo not given)	n	n	x	n	n	n	x	x	x	x
CC(NC(=O)Nc1ccc(Cl)c(Cl)c1)C(c1ccccc1)N1CCOCC1 (stereo not given)	n	9	n	n	n	n	105.0	n	81.3%	79.0%	KCNQ1 APC inh=+
CCC(C)Sc1ccc([C@@H]2[C@@H]3C(=O)N(C)C(=O)[C@@H]3[C@]3(C(=O)OC)CCCCN23)cc1 (stereo not given in full)	n	n	x	n	n	n	x	x	x	x
CC(C(=O)NCC1CCCCC1)N(C)Cc1ccc(Cl)cc1 (stereo not given)	n	9	n	n	n	n	75.5	0.376	68.7%	98.5%

Screening results (PubChem BioAssay)
